Reference: ChEMBL document CHEMBL1153826, “Synthesis of dammarane-type triterpene derivatives and their ability to inhibit HIV and HCV proteases” (Bioorg Med Chem, 2009)
Active and inactive are the calls of the source. The rule behind the calls is not given here.

Columns and labels:
[1] = Inhibition of HCV protease by fluorometric method; design: species or system Hepacivirus hominis
[2] = biological target: Protease (Human immunodeficiency virus 1, UniProt Q9YQ12); assay: Inhibition of HIV1 protease by HPLC method
[3] = Inhibition of trypsin up to 1 ug/mL; conditions: in the assay text read “1 mg/mL” for “1 ug/mL”
Outline: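 Trypsin was mixed with the compound in DMSO and assay buffer in 384-well plates. Fresh HiLyte Fluor 488-labeled casein substrate was added with rotary shaking, then incubated 30 min at 37 °C. Fluorescence was read and inhibition calculated as in the HCV protease assay. Soybean trypsin–chymotrypsin inhibitor was the positive control.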

[4] = biological target: T1, Renin (Homo sapiens) (UniProt P00797); assay: Inhibition of renin up to 1 ug/mL; conditions: in the assay text read “1 mg/mL” for “1 ug/mL”
T1 sequence (whole entry): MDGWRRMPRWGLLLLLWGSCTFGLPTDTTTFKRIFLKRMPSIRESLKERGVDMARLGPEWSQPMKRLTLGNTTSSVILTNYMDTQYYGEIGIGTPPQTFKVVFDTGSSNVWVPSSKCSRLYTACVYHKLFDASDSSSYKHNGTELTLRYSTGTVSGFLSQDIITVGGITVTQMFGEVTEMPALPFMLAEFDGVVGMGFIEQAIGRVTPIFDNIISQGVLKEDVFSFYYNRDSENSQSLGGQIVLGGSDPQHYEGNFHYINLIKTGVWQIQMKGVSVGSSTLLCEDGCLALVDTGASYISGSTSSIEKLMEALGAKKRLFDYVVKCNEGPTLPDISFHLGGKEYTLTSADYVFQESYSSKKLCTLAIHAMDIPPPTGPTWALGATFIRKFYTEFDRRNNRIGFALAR
Outline: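 Recombinant renin was mixed with the compound in DMSO in 384-well plates. Fresh FRET peptide substrate Arg-Glu(EDANS)-[…]Dabcyl)-Arg was added, then rotated 30 min at 37 °C. Read-out was fluorometric, with inhibition calculated as in the HCV protease assay. Ac-HPFV-(Sta)-LF-NH2 was the positive control.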

Protease, sequence (Q9YQ12 whole entry): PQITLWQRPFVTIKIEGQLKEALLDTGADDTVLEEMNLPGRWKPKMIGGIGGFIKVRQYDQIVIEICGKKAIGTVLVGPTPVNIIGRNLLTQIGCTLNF

Row | SMILES | IC50 [1] [µM] | IC50 [2] [µM] | Activity [3] | Activity [4]
1 | CC1(C)CCC[C@](C)([C@H]2CC[C@]3(C)[C@@H]2C(=O)C[C@@H]2[C@@]4(C)CCC(=O)C(C)(C)[C@@H]4CC[C@]23C)O1 | 72.3 | > 218 | – | –
2 | CC1(C)CCC[C@](C)([C@H]2CC[C@]3(C)[C@@H]2[C@H](O)C[C@@H]2[C@@](C)(CC(=O)O)[C@H](C(C)(C)C(=O)O)CC[C@]23C)O1 | > 198 | 11.9 | inactive | inactive
3 | CC1(C)CCC[C@](C)([C@H]2CC[C@]3(C)[C@@H]2[C@H](O)C[C@@H]2[C@@]4(C)C=C(O)C(=O)C(C)(C)[C@@H]4CC[C@]23C)O1 | > 212 | 28.5 | – | –
4 | CC1(C)CCC[C@](C)([C@H]2CC[C@]3(C)[C@@H]2C(=O)C[C@@H]2[C@@]4(C)CC[C@H](OC(=O)CC(C)(C)C(=O)O)C(C)(C)[C@@H]4[C@@H](OC(=O)CC(C)(C)C(=O)O)C[C@]23C)O1 | 18.9 | 10.9 | inactive | inactive
5 | COC(=O)[C@@]1(O)C[C@]2(C)[C@H]3C[C@@H](O)[C@@H]4[C@@H]([C@@]5(C)CCCC(C)(C)O5)CC[C@@]4(C)[C@]3(C)CC[C@H]2C1(C)C | > 198 | > 198 | – | –
6 | CC1(C)CCC[C@](C)([C@H]2CC[C@]3(C)[C@@H]2[C@H](O)C[C@@H]2[C@@]4(C)CC[C@H](OC(=O)CC(C)(C)C(=O)O)C(C)(C)[C@@H]4CC[C@]23C)O1 | 30.4 | 2.7 | inactive | inactive
7 | CC1(C)CCC[C@](C)([C@H]2CC[C@]3(C)[C@@H]2C(=O)C[C@@H]2[C@@](C)(CC(=O)O)[C@H](C(C)(C)C(=O)O)CC[C@]23C)O1 | 9.1 | 22.8 | inactive | inactive
8 | COC(=O)[C@@]1(O)C[C@]2(C)[C@H]3C[C@@H](O)[C@@H]4[C@@H]([C@@]5(C)CCCC(C)(C)O5)CC[C@@]4(C)[C@]3(C)CC(=O)[C@H]2C1(C)C | > 193 | > 193 | – | –
9 | CC1(C)CCC[C@](C)([C@H]2CC[C@]3(C)[C@@H]2[C@H](O)C[C@@H]2[C@@]4(C)C[C@](O)(C(=O)O)C(C)(C)[C@@H]4CC[C@]23C)O1 | > 204 | 10 | – | –
10 | CC1(C)CCC[C@](C)([C@H]2CC[C@]3(C)[C@@H]2[C@H](O)C[C@@H]2[C@@]4(C)CC[C@H](O)C(C)(C)[C@@H]4[C@@H](OC(=O)CC(C)(C)C(=O)O)C[C@]23C)O1 | > 166 | 2.7 | inactive | inactive
11 | CC1(C)CCC[C@](C)([C@H]2CC[C@]3(C)[C@@H]2[C@H](O)C[C@@H]2[C@@]4(C)CCC(=O)C(C)(C)[C@@H]4CC[C@]23C)O1 | > 218 | 39.4 | – | –
12 | CC1(C)CCC[C@](C)([C@H]2CC[C@]3(C)[C@@H]2[C@H](O)C[C@@H]2[C@@]4(C)CC[C@H](O)C(C)(C)[C@@H]4[C@@H](O)C[C@]23C)O1 [PANAXATRIOL] | > 210 | > 210 | – | –
13 | CC1(C)CCC[C@](C)([C@H]2CC[C@]3(C)[C@@H]2[C@H](O)C[C@@H]2[C@@]4(C)C[C@](O)(C(=O)O)C(C)(C)[C@@H]4C(=O)C[C@]23C)O1 | > 213 | 29.9 | – | –
14 | CC1(C)CCC[C@](C)([C@H]2CC[C@]3(C)[C@@H]2[C@H](O)C[C@@H]2[C@@]4(C)CC[C@H](OC(=O)CC(C)(C)C(=O)O)C(C)(C)[C@@H]4[C@@H](O)C[C@]23C)O1 | > 166 | 3.9 | inactive | inactive
15 | CC1(C)CCC[C@](C)([C@H]2CC[C@]3(C)[C@@H]2[C@H](O)C[C@@H]2[C@@]4(C)CC[C@H](OC(=O)CC(C)(C)C(=O)O)C(C)(C)[C@@H]4[C@@H](OC(=O)CC(C)(C)C(=O)O)C[C@]23C)O1 | 1.8 | 5.4 | inactive | inactive
16 | CC1(C)CCC[C@](C)([C@H]2CC[C@]3(C)[C@@H]2[C@H](O)C[C@@H]2[C@@]4(C)CC[C@H](O)C(C)(C)[C@@H]4CC[C@]23C)O1 [PANAXADIOL] | > 217 | > 217 | – | –
17 | CC1(C)CCC[C@](C)([C@H]2CC[C@]3(C)[C@@H]2C(=O)C[C@@H]2[C@@]4(C)CCC(=O)C(C)(C)[C@@H]4C(=O)C[C@]23C)O1 | > 213 | 24.2 | – | –
18 | CC1(C)CCC[C@](C)([C@H]2CC[C@]3(C)[C@@H]2[C@H](O)C[C@@H]2[C@@]4(C)CCC(=O)C(C)(C)[C@@H]4C(=O)C[C@]23C)O1 | > 213 | 42.3 | – | –
19 | CC1(C)CCC[C@](C)([C@H]2CC[C@]3(C)[C@@H]2C(=O)C[C@@H]2[C@@]4(C)CC[C@H](OC(=O)CC(C)(C)C(=O)O)C(C)(C)[C@@H]4CC[C@]23C)O1 | 62.2 | 6.5 | inactive | inactive
